According to ChEMBL document CHEMBL1142238, “Highly efficient ligands for dihydrofolate reductase from Cryptosporidium hominis and Toxoplasma gondii inspired by structural analysis” (J Med Chem, 2007):

Legend:
[1] = Inhibition of Cryptosporidium hominis DHFR-TS expressed in Escherichia coli
[2] = target: T1, Bifunctional dihydrofolate reductase-thymidylate synthase (Toxoplasma gondii, UniProt Q07422); assay: Inhibition of Toxoplasma gondii DHFR-TS
T1 sequence (Q07422 whole entry): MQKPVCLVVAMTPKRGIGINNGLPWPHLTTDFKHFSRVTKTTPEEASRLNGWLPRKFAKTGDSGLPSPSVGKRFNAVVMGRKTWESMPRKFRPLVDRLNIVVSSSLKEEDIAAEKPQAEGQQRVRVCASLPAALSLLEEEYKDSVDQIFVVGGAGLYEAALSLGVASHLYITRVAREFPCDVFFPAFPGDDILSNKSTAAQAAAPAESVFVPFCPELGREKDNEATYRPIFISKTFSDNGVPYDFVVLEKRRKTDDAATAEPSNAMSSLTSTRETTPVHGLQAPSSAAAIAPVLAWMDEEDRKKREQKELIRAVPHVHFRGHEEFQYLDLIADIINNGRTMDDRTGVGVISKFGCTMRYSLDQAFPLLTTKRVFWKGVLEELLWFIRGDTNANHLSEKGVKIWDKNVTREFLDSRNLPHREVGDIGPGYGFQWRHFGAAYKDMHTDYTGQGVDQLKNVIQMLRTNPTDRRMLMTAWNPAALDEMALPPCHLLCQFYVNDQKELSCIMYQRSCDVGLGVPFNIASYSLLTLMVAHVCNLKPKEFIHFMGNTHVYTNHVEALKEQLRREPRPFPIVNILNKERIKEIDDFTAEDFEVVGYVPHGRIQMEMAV

Cryptosporidium hominis [3] = assay: Ligand efficiency at Cryptosporidium hominis DHFR-TS
Method in brief: (§1)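 Computed from the enzyme IC50 substituted for Kd: ΔG = (1.99 cal K^-1 mol^-1)(300 K)(ln IC50)(0.001 kcal/cal), divided by the number of non-hydrogen atoms.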

[4] = target: T2, Bifunctional dihydrofolate reductase-thymidylate synthase (Toxoplasma gondii) (UniProt Q07422); assay: Ligand efficiency at Toxoplasma gondii DHFR-TS; method in brief: as §1
T2 sequence (whole entry): T1 sequence (Q07422 whole entry)

Cryptosporidium hominis [5] = assay: Ligand efficiency at Cryptosporidium hominis DHFR-TS relative to TMP
[6] = target: T2, Bifunctional dihydrofolate reductase-thymidylate synthase (Toxoplasma gondii); assay: Ligand efficiency at Toxoplasma gondii DHFR-TS relative to TMP

IC50 [1] | Activity (Cryptosporidium hominis [3]) | Activity (Cryptosporidium hominis [5]) | SMILES | IC50 [2] | Activity [4] | Activity [6]
194 µM | – | – | COc1cc(C(O)C#Cc2cnc(N)nc2N)cc(OC)c1OC (stereo unspecified) | – | – | –
5 µM | – | – | COc1cc(C(C#Cc2c(C)nc(N)nc2N)OC)cc(OC)c1OC (stereo unspecified) | 0.55 µM | – | –
0.023 µM | 0.32 | – | CN(Cc1cnc2nc(N)nc(N)c2n1)c1ccc(C(=O)N[C@@H](CCC(=O)O)C(=O)O)cc1 [METHOTREXATE] | – | 0.33 | –
86.1 µM | – | 0.24 | COc1cc(CC#Cc2cnc(N)nc2N)cc(OC)c1OC | 21.7 µM | – | 0.28
133 µM | – | – | COc1cc(C(C#Cc2cnc(N)nc2N)OC)cc(OC)c1OC (stereo unspecified) | 9.8 µM | – | –
> 1000 µM | – | – | COc1cc(CCc2cnc(N)nc2N)cc(OC)c1OC | 90.2 µM | – | –
0.038 µM | 0.41 | 0.41 | COc1cc([C@@H](C)C#Cc2c(C)nc(N)nc2N)cc(OC)c1OC | 0.0014 µM | 0.49 | 0.49
> 1000 µM | – | – | COc1cc(/C=C/c2cnc(N)nc2N)cc(OC)c1OC | – | – | –
– | – | – | COc1cc(C(C)C#Cc2cnc(N)nc2N)cc(OC)c1OC (stereo unspecified) | 3.1 µM | – | –
– | 0.32 | – | COc1cc(Cc2cnc(N)nc2N)cc(OC)c1OC | – | 0.33 | –
10.2 µM | 0.29 | 0.29 | COc1cc(CC#Cc2c(C)nc(N)nc2N)cc(OC)c1OC | 0.88 µM | 0.35 | 0.35
141 µM | – | – | COc1cc(C(O)C#Cc2c(C)nc(N)nc2N)cc(OC)c1OC (stereo unspecified) | 9.1 µM | – | –

SMILES | IC50 [1] | Activity (Cryptosporidium hominis [3]) | Activity (Cryptosporidium hominis [5]) | IC50 [2] | Activity [4] | Activity [6]
COc1cc(C(C)C#Cc2c(C)nc(N)nc2N)cc(OC)c1OC (stereo unspecified) | 0.169 µM | – | – | 0.12 µM | – | –
COc1cc([C@H](C)C#Cc2c(C)nc(N)nc2N)cc(OC)c1OC | 1.91 µM | – | – | 0.013 µM | – | –
